Experimental data as given in ChEMBL document CHEMBL1125781, “Peptide to glycopeptide: glycosylated oligopeptide renin inhibitors with attenuated in vivo clearance properties” (J Med Chem, 1991).
*1 amine or outer side, *2 acyl side, *3 side chain or, on linkers, in order; H or OH if unused. Where a SMILES comes first, the peptide text is derived from it. [ ]: non-standard residue; d: D form. The star is where a group is joined. ξ: configuration not given here. X1 = CC(C)C[C@H](N[*:1])[C@@H](O)C[C@H](C(=O)[*:2])C(C)C; NH(2-picolyl-N-oxide) = [O-][n+]1ccccc1CN*; NMeH = CN[C@@H](Cc1c[nH]cn1)C(=O)O; NHCH2(2-pyridyl) = c1ccc(CN*)nc1; X2 = CC(=O)NC1C(N*)OC(CO)C(O)C1O; Ile(3ξ) = CCC(C)[C@H](N)C(=O)O; NHC(CH2OH)3 = OCC(CO)(CO)N*; X3 = OCC1OC(N*)C(O)C(O)C1O; Boc = CC(C)(C)OC(=O)*; CO = O=C([*:1])[*:2]

Columns and labels:
Format in all cases: functional, organism-based
[1] = species on record: Rattus norvegicus; test: Compound was tested for the urinary recovery dose in rats; conditions: Urine
Summary of the method: (§1)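 Anesthetized, bile duct cannulated rats given peptide by tail vein injection, 1 mg kg⁻¹ or the molar equivalent, in 3 mM citric acid/saline vehicle. Blood taken from the orbital sinus at 5 and 60 min. Serum inhibitor concentration measured by renin enzyme activity assay. Percent of recovered dose in bile and urine determined over the 3-h study period. Means, n = 4.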

[2] = species on record: Rattus norvegicus; test: Compound was tested for the biliary recovery dose in rats; summary of the method: as §1
[3] = tested on: Rattus norvegicus; test: Serum concentration at 60 min after iv administration in bile duct cannulated rat.; summary of the method: as §1
[4] = tested on: Rattus norvegicus; test: Serum concentration at 5 min after iv administration in bile duct cannulated rat; summary of the method: as §1
[5] = tested on: Rattus norvegicus; test: Serum concentration at 5 min after iv administration in bile duct cannulated rat.; summary of the method: as §1
[6] = tested on: Rattus norvegicus; test: Serum concentration at 60 min after iv administration in bile duct cannulated rat; summary of the method: as §1

SMILES	Recovery [1] [%]	Recovery [2] [%]	Serum concentration [3] [nM]	Serum concentration [4] [nM]	Serum concentration [5] [nM]	Serum concentration [6] [nM]
CCC(C)[C@H](NC(=O)[C@@H](C[C@H](O)[C@H](CC(C)C)NC(=O)[C@H](Cc1c[nH]cn1)N(C)C(=O)[C@H](Cc1ccccc1)NC(=O)[C@@H]1CCCN1C(=O)[C@H](CC(=O)NC1OC(CO)C(O)C(O)C1NC(C)=O)NC(=O)OC(C)(C)C)C(C)C)C(=O)NCc1ccccn1 (stereo partly specified) (Boc-D(X2)PF[NMeH][X1][Ile(3ξ)]-{NHCH2(2-pyridyl)})	24	76	20	1790	–	–
CCC(C)[C@H](NC(=O)[C@@H](C[C@H](O)[C@H](CC(C)C)NC(=O)[C@H](Cc1c[nH]cn1)N(C)C(=O)[C@H](Cc1ccccc1)NC(=O)[C@@H]1CCCN1C(=O)NC(CO)(CO)CO)C(C)C)C(=O)NCc1cccc[n+]1[O-] (stereo partly specified) ({NHC(CH2OH)3-CO}-PF[NMeH][X1][Ile(3ξ)]-{NH(2-picolyl-N-oxide)})	17	83	15	–	1100	–
CCC(C)[C@H](NC(=O)[C@@H](C[C@H](O)[C@H](CC(C)C)NC(=O)[C@H](Cc1c[nH]cn1)N(C)C(=O)[C@H](Cc1ccccc1)NC(=O)[C@@H]1CCCN1C(=O)[C@H](CC(=O)NC1OC(CO)C(O)C(O)C1O)NC(=O)OC(C)(C)C)C(C)C)C(=O)NCc1ccccn1 (stereo partly specified) (Boc-D(X3)PF[NMeH][X1][Ile(3ξ)]-{NHCH2(2-pyridyl)})	35	65	–	2190	–	39
CCC(C)[C@H](NC(=O)[C@@H](C[C@H](O)[C@H](CC(C)C)NC(=O)[C@H](Cc1c[nH]cn1)N(C)C(=O)[C@H](Cc1ccccc1)NC(=O)[C@@H]1CCCN1C(=O)[C@H](CC(=O)NC1OC(CO)C(O)C(O)C1NC(C)=O)NC(=O)OC(C)(C)C)C(C)C)C(=O)NCc1cccc[n+]1[O-] (stereo partly specified) (Boc-D(X2)PF[NMeH][X1][Ile(3ξ)]-{NH(2-picolyl-N-oxide)})	67	33	–	2580	–	158
